A selection: hits, their analogues and other compounds. The true share with any hit is near 3.7%.
ROMK mod = modulators of human ROMK potassium channel. AID 1918. Tet-inducible ROMK, thallium flux fluorescence; actives lie on both sides. P48048. B-score at 10 µM. hit rate 2% among 130,000;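 active means signal ratio slope over the read window, or its plate-corrected B-score, at least 3 SD from the plate mean, either direction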;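 further: B-score of the F/F0 ratio slope over 7 to 12 s after thallium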
Target sequence (P48048 whole entry, looked up): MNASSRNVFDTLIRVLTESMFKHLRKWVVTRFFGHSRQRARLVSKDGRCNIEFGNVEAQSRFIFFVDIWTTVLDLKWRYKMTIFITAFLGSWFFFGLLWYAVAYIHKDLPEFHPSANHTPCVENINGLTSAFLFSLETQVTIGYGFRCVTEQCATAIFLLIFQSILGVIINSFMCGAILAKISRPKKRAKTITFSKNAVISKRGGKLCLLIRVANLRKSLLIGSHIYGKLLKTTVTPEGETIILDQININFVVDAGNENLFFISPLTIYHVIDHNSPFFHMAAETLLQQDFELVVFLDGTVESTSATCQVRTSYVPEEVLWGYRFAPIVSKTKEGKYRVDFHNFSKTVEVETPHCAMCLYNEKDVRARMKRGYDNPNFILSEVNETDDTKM
bCat nuc transl = modulators of beta-catenin nuclear translocation; HeLa beta-catenin nuclear translocation, immunofluorescence imaging; nuclear translocation activity, % at 5 µM; hit rate 0.3% among 190,000; AID 1665;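 active means nuclear translocation activity above 50% at 5 µM, with a well cell count of 50 or more; inconclusive means wells under 50 cells across six images, flagged as toxic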;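 further: per-cell ratio of nuclear to cytoplasmic median beta-catenin stain intensity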
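Test system: human HeLa cells, endogenous beta-catenin. Times: 24 h compound exposure, 37°C. Measured by: beta-catenin immunofluorescence imaging with DAPI.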
MT stabilizer = microtubule stabilization, imaging screen. HeLa tubulin immunostaining HCS, 24 h; share of cells brighter than vehicle mean+2SD. % tubulin-high responders, % at 10 µM. hit rate 0.83% among 200,000. AID 2205;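 active means plate Z-score above 3 for both tubulin-high and condensed-nucleus cell shares, with cell loss under 80%, at 10 µM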;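 further: anti alpha tubulin signal scored within the nucleus-defined area of each cell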
DTT redox prof = compounds producing H2O2 with reducing agent – biochemical, NIH compound library profiling, artefact control for MLSCN library redox annotation, primary screen; DTT-dependent redox cycling H2O2, phenol red/HRP absorbance; 100% = 100 µM peroxide control, 0% = buffer; activation, % at 10 µM; hit rate 0.03% among 200,000; AID 878;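 active means activation of at least 50% relative to the plate's high and low controls in the primary single-dose screen; inactive means activation below 50%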;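 further: compound incubated with DTT at 0.8 mM final as the reducing agent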
KCC2 mod = KCC2 (human) Cl- transport modulation; AID 1456; B-score of Tl+ flux slope (higher = more flux/activation; lower = inhibition) at 10 µM; hit rate 2.2% among 190,000; KCC2 cells, thallium flux FluoZin-2 fluorescence;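 active means thallium flux slope and its plate-corrected score both differing from the plate sample mean at a set confidence after two filtering rounds, in either direction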;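 further: slope of fluorescence scaled to starting intensity during 10 to 20 s after thallium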
ROMK hit retest = confirmation of human ROMK potassium channel modulators | normalized thallium flux (F/F0 slope) at 10 µM | hit rate 54% among 3,000 | shares compounds with ROMK mod | ROMK thallium flux, fluorescence ratio; hits give low values | AID 1917;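 active means Flux at 10 µM at least 3 SD below or above vehicle control mean in one or both replicates; inconclusive means no clear call, values can overlap the other calls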
Numbers stand for hits; – = inactive; ? = inconclusive; · = not tested or not shown.

SMILES	ROMK mod	bCat nuc transl	MT stabilizer	DTT redox prof	KCC2 mod	ROMK hit retest
COc1ccc(/C=C2\C(=O)c3ccccc3OC2c2ccccc2)cc1 (stereo not drawn)	·	–	·	·	–	·
CCOC(=O)CNC(=O)CCCCCC(=O)NCC(=O)OCC	–	–	–	–	–	–
CN(C)/C=N/c1c(C#N)cnn1-c1ncnc2sc(-c3ccccc3)cc12	·	–	–	–	–	0.0628
Cc1ccc(NC(=S)N(Cc2ccc(Br)cc2)Cc2ccc(C(=O)O)cc2)cc1C	–	–	–	–	–	·
CCc1ccc(OCc2cnc(Cl)s2)cc1	–	–	–	–	·	·
CC(=O)c1c(C)[nH]c(C(=O)OC(C)C(=O)Nc2cc(S(=O)(=O)N3CCCCC3)ccc2Cl)c1C (stereo not drawn)	–	–	–	–	–	·
CCN(CC)c1ccc(C=Nc2ccc(C)cc2)c(O)c1	–	–	–	–	–	·
Cn1ncc(C(N)=O)c1NC(=S)NC(=O)c1ccc(Br)o1	1.01	–	–	–	–	–
COc1ccc2c(c1)c(C(O)CN1CCC(Cc3ccccc3)CC1)c(C)n2C (stereo not drawn)	·	–	–	–	–	0.0576
CCN1/C(=C/c2ccc3cc(C)cc(C)c3[n+]2CC)Sc2cc(C)ccc21	-5.2	–	–	–	–	0.045
COCCNC(=O)/C(C#N)=C/C=C/c1ccccc1[N+](=O)[O-]	–	–	–	–	–	·
Cc1c(Cl)cccc1NC(=O)CNC(=O)c1ccc(F)cc1	·	–	–	–	–	?
O=C(Nc1ccc(-c2csc(Nc3cccc(C(F)(F)F)c3)n2)cc1)c1ccccc1	·	–	·	·	–	·
Cc1cccc(Oc2ccc(NC(=O)c3ccccc3C(=O)O)cc2)c1C	1.61	–	–	–	–	–
CC12CC3(C)CC(C)(C1)CC(C(=O)NC(=S)NC(C)(C)C)(C2)C3	2.5	–	–	–	–	?
CCc1cc2c(nc1CC)CCN(CC/C(C)=N/OC[C@H]1O[C@H](c3ccccc3)C=C[C@@H]1Oc1ccc(OC)cc1)C2	-4.7	–	–	–	–	0.054
Cc1ccc(NS(=O)(=O)c2ccc(-c3csc(C)n3)s2)c(C)c1	-11.2	–	·	·	–	–
O=C(NCC1CCCO1)C(c1ccc(F)cc1)N(CC1CCCO1)C(=O)c1ccc(-c2ccccc2)[nH]1 (stereo not drawn)	-3.16	–	–	–	–	0.0595
Cc1cc(NCCCn2ccnc2)n2ncc(-c3ccccc3)c2n1	-3.3	–	–	–	–	–
S=c1[nH]nc(COc2ccccc2)n1/N=C/C(Cl)=C/c1ccccc1	·	–	–	–	–	·
CCN(c1ccccc1)S(=O)(=O)c1ccc(OC)c(OC)c1	–	–	–	–	–	·
COc1cccc(C(=O)N(Cc2ccccc2)Cc2cc3cc4c(cc3[nH]c2=O)OCCO4)c1	·	–	–	–	·	·
CC1CCN(c2c(NCC3CCC(C(=O)NCCCc4ccccc4)CC3)c(=O)c2=O)CC1 (stereo not drawn)	·	–	·	·	–	·
Cc1cc(C)cc(NC(=O)N2CCCC2C(=O)Nc2ccc(-n3cnnn3)c(C)c2)c1 (stereo not drawn)	·	–	–	–	–	–
Cc1nn(C(=O)Cn2cc([N+](=O)[O-])cn2)c(C)c1Cl	–	–	–	–	–	·
SMILES	ROMK mod	bCat nuc transl	MT stabilizer	DTT redox prof	KCC2 mod	ROMK hit retest
S=c1[nH]c(-c2ccc(Br)cc2)cn1CCc1ccccc1	–	–	–	–	–	·
CCNC(=O)C(=O)NCc1ccncc1	–	–	–	–	–	·
COC(=O)C1C(=O)C2=C(CC1C)NC(C)=C(C(=O)OCCOc1ccccc1)C2c1ccc(C)o1 (stereo not drawn)	-4	–	–	–	–	0.066
Cc1ccc(-c2csc(NC(=O)C[n+]3cc(-c4ccccc4)n4c3CCC4)n2)cc1	-6.15	–	·	·	–	0.0601
CCN(CC)S(=O)(=O)c1ccc(OC)c(NC(=O)CSc2cc(C)ccc2C)c1	-3.2	–	–	–	–	0.057
COc1ccccc1OCC(=O)NN=C(Cc1ccccc1)Cc1ccccc1	–	·	–	–	–	·
CSc1cccc(CN2CCC(CO)(Cc3cccc(C(F)(F)F)c3)CC2)c1	-3.51	–	–	–	–	0.0628
O=C(O)C1CCCN(S(=O)(=O)c2ccc3c(c2)OCCO3)C1 (stereo not drawn)	–	–	–	–	–	·
O=C(C[n+]1cc(-c2ccc(Br)cc2)n2c1CCCCC2)c1ccccc1	-3	–	–	–	–	0.068
CCOc1cccc(NC(=O)CSc2nc(C)c3c(c2C#N)CCCC3)c1	·	–	–	–	–	–
CCOC(=O)c1cnc(-n2nc(C)cc2C)nc1NC1CCCCC1	-4.68	–	–	–	·	0.0563
Cc1cc(C2N=C(N)Nc3nc4ccccc4n32)c(C)n1-c1ccccc1Cl (stereo not drawn)	-5.05	–	–	–	–	0.0593

Bioassay records as filed in PubChem.
